Experiments:
[1] = molecular target: Human immunodeficiency virus type 1 protease (Human immunodeficiency virus 1, UniProt Q72874); test: Tested for inhibitory activity against HIV-1 protease
Summary of the method: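 Recombinant HIV-1 protease hydrolysing 2.5 mM synthetic octapeptide substrate H-Val-Ser-Gln-Asn-Tyr-Pro-Ile-Val-OH, with or without inhibitor. Run at 30 °C in 100 mM sodium acetate pH 5.5 with 10% glycerol, 5% ethylene glycol and 0.1% Nonidet P-40. Stopped after 30 min with 1% trifluoroacetic acid; hydrolysis quantified by HPLC.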

[2] = system: Human immunodeficiency virus 1; test: (§1) Tested for the inhibition of p24 production in HIV-1 IIIB infected human peripheral blood mononuclear cells (PBMC); type: functional
Summary of the method: (§2)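 Human PBMC (5×10^4 cells) were infected with HIV-1 IIIB at MOI 0.003 for 90 min. They were then kept in triplicate wells with continuous compound present for 7 days; compounds came from 10 mM DMSO stocks. Supernatant p24 was measured by ELISA. IC50 and IC90 were taken from linear regression on the linear part of the dose-response curve.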

[3] = system: Human immunodeficiency virus 1; test: as §1; type: functional, organism-based; summary of the method: as §2

CC[C@H](C)[C@H](NC(=O)[C@H](C(C)C)[C@@H](O)[C@H](O)[C@H](CC1CCCCC1)NC(=O)[C@H](Cc1c[nH]cn1)NC(=O)COc1cccc2ccccc12)C(=O)NCc1ccccn1
Ki [1]: < 1 nM | IC90 [2]: 223 nM | IC50 [3]: 50.2 nM
